According to ChEMBL document CHEMBL1156681, “Synthesis, anti-bacterial, anti-asthmatic and anti-diabetic activities of novel N-substituted-2-(4-phenylethynyl-phenyl)-1H-benzimidazoles and N-substituted 2[4-(4,4-dimethyl-thiochroman-6-yl-ethynyl)-phenyl)-1H-benzimidazoles” (2008):
In brackets after ≈: the same amount, converted by molar mass. Activity calls are given as the source filed them. The rule behind the calls is not given here.

Key:
[1] = target: T1, Tyrosine-protein phosphatase non-receptor type 1 (Homo sapiens) (UniProt P18031); assay: Inhibition of human recombinant PTP1B at 30 uM after 30 mins relative to control
T1 sequence (whole entry): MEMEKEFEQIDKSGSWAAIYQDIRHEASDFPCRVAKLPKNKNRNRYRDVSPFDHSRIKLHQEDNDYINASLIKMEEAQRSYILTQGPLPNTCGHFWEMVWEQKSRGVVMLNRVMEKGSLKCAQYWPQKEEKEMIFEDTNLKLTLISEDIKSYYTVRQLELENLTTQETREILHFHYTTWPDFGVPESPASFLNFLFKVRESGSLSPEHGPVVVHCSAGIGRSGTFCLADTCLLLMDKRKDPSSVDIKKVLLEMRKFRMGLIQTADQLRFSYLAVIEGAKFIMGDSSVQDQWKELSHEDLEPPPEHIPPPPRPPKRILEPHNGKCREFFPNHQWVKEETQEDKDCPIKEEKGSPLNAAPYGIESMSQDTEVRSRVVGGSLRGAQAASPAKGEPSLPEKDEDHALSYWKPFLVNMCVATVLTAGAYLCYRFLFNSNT
In short: (§1)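 In-house human recombinant PTP-1B (~35 ng) was assayed with p-nitrophenyl phosphate in 25 mM Hepes, 3 mM DTT and 1 mM EDTA, pH 7.4, with DMSO at ≤1%. Absorbance at 405 nm was monitored continuously at 30 °C for 30 min, then NaOH was added and 405 nm read again. Activity was expressed as % of control, and % inhibition as 100 minus activity.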

[2] = tested on: Staphylococcus aureus; assay: Antibacterial activity against Staphylococcus aureus at 0.1 ug/ml after 48 hrs by tube dilution method; assay type: functional, organism-based
In short: (§2)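 Compounds dissolved in DMSO and tested by tube dilution at […]. Tubes were incubated at 37 °C for 48 h. Growth was scored against the DMSO control as poor, medium or confluent (no inhibition). MIC was taken from the dilution series. Cephalexin served as the reference antibacterial and DMSO as the solvent control.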

[3] = tested on: Staphylococcus aureus; assay: Antibacterial activity against Staphylococcus aureus at 1 ug/ml after 48 hrs by tube dilution method; assay type: functional, organism-based; in short: as §2
[4] = tested on: Staphylococcus aureus; assay: Antibacterial activity against Staphylococcus aureus at 10 ug/ml after 48 hrs by tube dilution method; assay type: functional, organism-based; in short: as §2
[5] = tested on: Staphylococcus aureus; assay: Antibacterial activity against Staphylococcus aureus at 100 ug/ml after 48 hrs by tube dilution method; assay type: functional, organism-based; in short: as §2
[6] = tested on: Staphylococcus aureus; assay: Antibacterial activity against Staphylococcus aureus at 500 ug/ml after 48 hrs by tube dilution method; assay type: functional, organism-based; in short: as §2
[7] = tested on: Staphylococcus aureus; assay: Antibacterial activity against Staphylococcus aureus after 48 hrs by tube dilution method; assay type: functional; in short: as §2
[8] = tested on: Salmonella typhimurium; assay: Antibacterial activity against Salmonella Typhimurium at 0.1 ug/ml after 48 hrs by tube dilution method; assay type: functional, organism-based; details: Salmonella enterica subsp. enterica serovar Typhimurium; in short: as §2
[9] = tested on: Salmonella typhimurium; assay: Antibacterial activity against Salmonella Typhimurium at 1 ug/ml after 48 hrs by tube dilution method; assay type: functional, organism-based; details: Salmonella enterica subsp. enterica serovar Typhimurium; in short: as §2
[10] = tested on: Salmonella typhimurium; assay: Antibacterial activity against Salmonella Typhimurium at 10 ug/ml after 48 hrs by tube dilution method; assay type: functional, organism-based; details: Salmonella enterica subsp. enterica serovar Typhimurium; in short: as §2
[11] = tested on: Salmonella typhimurium; assay: Antibacterial activity against Salmonella Typhimurium at 100 ug/ml after 48 hrs by tube dilution method; assay type: functional, organism-based; details: Salmonella enterica subsp. enterica serovar Typhimurium; in short: as §2
[12] = tested on: Salmonella typhimurium; assay: Antibacterial activity against Salmonella Typhimurium at 500 ug/ml after 48 hrs by tube dilution method; assay type: functional, organism-based; details: Salmonella enterica subsp. enterica serovar Typhimurium; in short: as §2
[13] = tested on: Salmonella typhimurium; assay: Antibacterial activity against Salmonella Typhimurium after 48 hrs by tube dilution method; assay type: functional, Salmonella enterica subsp. enterica serovar Typhimurium; details: Salmonella enterica; in short: as §2
[14] = target: T2, Phosphodiesterase 4 (Homo sapiens) (UniProt P27815+Q08499+Q07343+Q08493); assay: Inhibition of human PDE4 at 1 uM after 20 mins; assay type: protein assay
[15] = target: Dipeptidyl peptidase 4 (Homo sapiens) (UniProt P27487); assay: Inhibition of human recombinant DPP4 at 0.3 uM after 30 mins relative to control
Dipeptidyl peptidase 4 (Homo sapiens), sequence (P27487 whole entry, looked up): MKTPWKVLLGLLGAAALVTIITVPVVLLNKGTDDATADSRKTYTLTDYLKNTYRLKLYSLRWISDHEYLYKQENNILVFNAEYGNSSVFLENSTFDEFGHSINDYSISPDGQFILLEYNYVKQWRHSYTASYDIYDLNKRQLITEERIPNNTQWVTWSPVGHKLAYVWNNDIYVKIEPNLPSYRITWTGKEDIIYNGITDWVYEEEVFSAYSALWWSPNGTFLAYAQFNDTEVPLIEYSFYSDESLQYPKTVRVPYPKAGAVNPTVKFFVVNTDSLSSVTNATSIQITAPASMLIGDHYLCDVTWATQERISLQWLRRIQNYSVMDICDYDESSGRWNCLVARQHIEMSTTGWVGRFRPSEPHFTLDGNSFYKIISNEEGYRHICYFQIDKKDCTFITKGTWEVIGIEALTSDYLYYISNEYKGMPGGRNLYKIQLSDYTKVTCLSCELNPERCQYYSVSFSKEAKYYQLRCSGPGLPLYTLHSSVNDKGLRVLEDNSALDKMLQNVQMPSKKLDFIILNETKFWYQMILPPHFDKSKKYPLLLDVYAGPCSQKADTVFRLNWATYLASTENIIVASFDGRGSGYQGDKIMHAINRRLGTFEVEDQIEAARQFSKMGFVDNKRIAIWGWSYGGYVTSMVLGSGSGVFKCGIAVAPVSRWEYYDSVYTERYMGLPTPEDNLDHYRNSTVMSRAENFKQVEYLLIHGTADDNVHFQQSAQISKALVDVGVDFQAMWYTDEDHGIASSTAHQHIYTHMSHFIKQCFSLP
In short: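 Recombinant human DPP-IV (10 ng) was run in 25 mM Tris pH 7.4, 140 mM NaCl, 10 mM KCl and 1% BSA with Gly-Pro-AMC substrate. Compounds in DMSO were added, and AMC release was followed kinetically at 30 °C for 30 min (ex 380 / em 460 nm). Percent inhibition was calculated against the solvent-only control.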

[16] = tested on: Staphylococcus aureus; assay: Antibacterial activity against Staphylococcus aureus at 200 ug/ml after 48 hrs by tube dilution method; assay type: functional, organism-based; in short: as §2
[17] = tested on: Salmonella typhimurium; assay: Antibacterial activity against Salmonella Typhimurium at 200 ug/ml after 48 hrs by tube dilution method; assay type: functional, organism-based; details: Salmonella enterica subsp. enterica serovar Typhimurium; in short: as §2
[18] = target: T1, Tyrosine-protein phosphatase non-receptor type 1 (Homo sapiens); assay: Inhibition of human recombinant PTP1B at 0.3 uM after 30 mins relative to control; in short: as §1
[19] = target: T2, Phosphodiesterase 4 (Homo sapiens); details: 0.075 uM

| inhibition [1] [%] | MIC [7] [µg/mL] | MIC [13] [µg/mL] | inhibition [14] [%] | inhibition [15] [%] | inhibition [18] [%] | inhibition [19] [%] | Structure (SMILES) | Activity [2] | Activity [3] | Activity [4] | Activity [5] | Activity [6] | Activity [8] | Activity [9] | Activity [10] | Activity [11] | Activity [12] | Activity [16] | Activity [17] |
| --- | --- | --- | --- | --- | --- | --- | --- | --- | --- | --- | --- | --- | --- | --- | --- | --- | --- | --- | --- |
| 17.4 | 500 (≈ 1270 µM) | 500 (≈ 1270 µM) | 17.2 | 0 | – | – | CC(C)COC(=O)n1c(-c2ccc(C#Cc3ccccc3)cc2)nc2ccccc21 | inactive | inactive | inactive | inactive | Active | inactive | inactive | inactive | inactive | Active | – | – |
| – | – | – | – | – | 49.1 | – | C=C(O)CN(c1ccccc1C(=O)O)C(CCC(=O)N[C@@H](CCSC)C(=O)O)CNC(=O)C(Cc1cccc(CC)c1)NC(C)=O (stereo partly drawn) | – | – | – | – | – | – | – | – | – | – | – | – |
| – | – | – | – | – | – | 45.3 | COc1ccc([C@]2(C#N)CC[C@@H](C(=O)O)CC2)cc1OC1CCCC1 | – | – | – | – | – | – | – | – | – | – | – | – |

More lines, now with the values behind:

| Structure (SMILES) | inhibition [1] [%] | MIC [7] [µg/mL] | MIC [13] [µg/mL] | inhibition [14] [%] | inhibition [15] [%] | inhibition [18] [%] | inhibition [19] [%] | Activity [2] | Activity [3] | Activity [4] | Activity [5] | Activity [6] | Activity [8] | Activity [9] | Activity [10] | Activity [11] | Activity [12] | Activity [16] | Activity [17] |
| --- | --- | --- | --- | --- | --- | --- | --- | --- | --- | --- | --- | --- | --- | --- | --- | --- | --- | --- | --- |
| CCCCOC(=O)n1c(-c2ccc(C#Cc3ccccc3)cc2)nc2ccccc21 | 5.84 | 500 (≈ 1270 µM) | 500 (≈ 1270 µM) | 16.2 | 0 | – | – | inactive | inactive | inactive | inactive | Active | inactive | inactive | inactive | inactive | Active | – | – |
| CC1=C(C(=O)O)N2C(=O)[C@@H](NC(=O)[C@H](N)c3ccccc3)[C@H]2SC1 [CEPHALEXIN ANHYDROUS] | – | 10 (≈ 28.8 µM) | 200 (≈ 576 µM) | – | – | – | – | inactive | inactive | Active | Active | Active | inactive | inactive | – | – | Active | Active | Active |
| CCn1c(-c2ccc(C#Cc3ccccc3)cc2)nc2ccccc21 | 2.2 | 500 (≈ 1550 µM) | 500 (≈ 1550 µM) | 13.5 | 0 | – | – | inactive | inactive | inactive | inactive | Active | inactive | inactive | inactive | inactive | Active | – | – |
| O=S(=O)(n1c(-c2ccc(C#Cc3ccccc3)cc2)nc2ccccc21)C(F)(F)F | 0 | 500 (≈ 1170 µM) | 500 (≈ 1170 µM) | 16.9 | 0 | – | – | inactive | inactive | inactive | inactive | Active | inactive | inactive | inactive | – | Active | – | – |
